In ChEMBL document CHEMBL2074042, “beta-lactam antibiotics as substrates for OCTN2, an organic cation/carnitine transporter” (J Biol Chem, 2000) one finds Activity, IC50 and activity data, which are given here for five molecules.

Type in all cases: functional, cell-based
The target in series [1] is T1, Organic cation/carnitine transporter 2 (Homo sapiens, UniProt O76082).
T1 sequence (O76082 whole entry): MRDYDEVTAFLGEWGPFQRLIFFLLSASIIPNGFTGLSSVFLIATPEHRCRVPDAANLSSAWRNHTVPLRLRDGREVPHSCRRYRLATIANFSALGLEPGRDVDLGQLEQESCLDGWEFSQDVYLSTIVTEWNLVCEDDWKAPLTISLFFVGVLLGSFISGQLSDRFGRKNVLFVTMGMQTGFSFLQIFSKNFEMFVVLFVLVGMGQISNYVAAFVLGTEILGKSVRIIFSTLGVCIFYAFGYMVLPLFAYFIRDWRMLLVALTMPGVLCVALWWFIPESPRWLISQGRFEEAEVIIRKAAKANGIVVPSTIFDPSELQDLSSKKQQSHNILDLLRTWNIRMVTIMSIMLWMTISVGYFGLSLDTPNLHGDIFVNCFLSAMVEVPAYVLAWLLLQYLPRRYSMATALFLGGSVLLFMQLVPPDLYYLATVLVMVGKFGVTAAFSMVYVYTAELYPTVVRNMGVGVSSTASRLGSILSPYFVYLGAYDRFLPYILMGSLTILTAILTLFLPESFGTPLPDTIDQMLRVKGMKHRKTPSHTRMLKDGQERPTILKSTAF
Nature of the series: TP_TRANSPORTER: inhibition of Carnitine uptake (Carnitine: 0.02 uM, Ampicillin: 2500 uM) in OCTN2-expressing HeLa cells.

In series [2] the target is T2, Organic cation/carnitine transporter 2 (Rattus norvegicus, UniProt O70594).
T2 sequence (O70594 whole entry): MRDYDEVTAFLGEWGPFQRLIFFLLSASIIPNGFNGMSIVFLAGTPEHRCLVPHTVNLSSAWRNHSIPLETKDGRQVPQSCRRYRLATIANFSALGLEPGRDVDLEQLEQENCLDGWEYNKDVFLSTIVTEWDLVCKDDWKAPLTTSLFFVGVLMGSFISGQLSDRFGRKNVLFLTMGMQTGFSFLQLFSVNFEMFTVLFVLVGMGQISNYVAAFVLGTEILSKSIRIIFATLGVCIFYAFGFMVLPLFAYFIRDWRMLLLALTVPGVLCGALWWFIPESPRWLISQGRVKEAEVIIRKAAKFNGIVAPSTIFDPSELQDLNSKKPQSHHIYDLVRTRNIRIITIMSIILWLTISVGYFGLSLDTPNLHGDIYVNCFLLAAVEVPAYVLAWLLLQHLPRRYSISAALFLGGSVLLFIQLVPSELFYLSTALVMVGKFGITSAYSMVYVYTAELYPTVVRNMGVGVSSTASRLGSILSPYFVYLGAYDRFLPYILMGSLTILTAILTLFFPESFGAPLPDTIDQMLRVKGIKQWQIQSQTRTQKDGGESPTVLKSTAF
Nature of the series: (§1) TP_TRANSPORTER: inhibition of Carnitine uptake (Carnitine: 0.02 uM, Cefadroxil: 2500 uM) in OCTN2-expressing HeLa cells. The conditions noted are these: human. Put shortly: (§2)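 HeLa cells expressed human or rat OCTN2 cDNA by vaccinia virus/T7 system. [3H]carnitine (20 nM) uptake for 30 min at room temperature in Na+-containing Hepes/Tris buffer, pH 7.5, with β-lactam at 2.5 mM. Lysate radioactivity counted. Endogenous activity from vector-only cells subtracted. Four measurements from two transfections.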

For series [3], the target named is T1, Organic cation/carnitine transporter 2. The description is as §1. Put shortly:
as §2

Series [4] shares this target. As to the kind of experiment: TP_TRANSPORTER: inhibition of Carnitine uptake (Carnitine: 0.02 uM, Cefdinir: 2500 uM) in OCTN2-expressing HeLa cells.
In series [5] the target is T3, Solute carrier family 15 member 1 (Homo sapiens) (UniProt P46059).
T3 sequence (whole entry): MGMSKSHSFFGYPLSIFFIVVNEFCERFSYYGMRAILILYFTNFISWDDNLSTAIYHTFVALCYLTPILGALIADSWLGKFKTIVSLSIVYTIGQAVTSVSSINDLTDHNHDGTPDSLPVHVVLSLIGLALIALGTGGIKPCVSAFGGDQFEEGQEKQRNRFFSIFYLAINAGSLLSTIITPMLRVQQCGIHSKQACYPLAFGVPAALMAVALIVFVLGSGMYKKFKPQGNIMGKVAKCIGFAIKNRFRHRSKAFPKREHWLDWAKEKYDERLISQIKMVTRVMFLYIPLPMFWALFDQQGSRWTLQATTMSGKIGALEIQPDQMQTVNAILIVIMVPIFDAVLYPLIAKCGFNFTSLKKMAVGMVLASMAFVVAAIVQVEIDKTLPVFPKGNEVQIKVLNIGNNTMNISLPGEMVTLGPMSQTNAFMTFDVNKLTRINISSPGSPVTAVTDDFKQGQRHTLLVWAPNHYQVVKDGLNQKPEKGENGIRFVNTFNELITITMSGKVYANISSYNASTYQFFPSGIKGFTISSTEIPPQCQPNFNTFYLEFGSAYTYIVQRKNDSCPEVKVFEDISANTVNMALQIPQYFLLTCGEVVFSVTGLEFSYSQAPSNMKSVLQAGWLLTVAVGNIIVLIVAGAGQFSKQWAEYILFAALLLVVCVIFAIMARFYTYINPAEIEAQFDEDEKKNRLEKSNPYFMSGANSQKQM
Nature of the series: TP_TRANSPORTER: inhibition of Gly-Sar uptake (Gly-Sar: 50 uM, Cefepime: 2500uM) in PEPT1-expressing HeLa cells. A digest of the protocol: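 HeLa cells expressing human PEPT1 cDNA. [14C]glycylsarcosine (50 μM) uptake for 5 min in Mes/Tris buffer, pH 6.0, giving an H+ gradient, with test compound at 2.5 mM. Vector-transfected uptake subtracted. Percent of control, n=3, mean ± S.E.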

Series [6] concerns the target T1, Organic cation/carnitine transporter 2. Nature of the series: TP_TRANSPORTER: inhibition of Carnitine uptake (Carnitine: 0.02 uM) in OCTN2-expressing HeLa cells.
The target of series [7] is T4, Solute carrier family 15 member 2 (Rattus norvegicus) (UniProt Q63424).
T4 sequence (whole entry): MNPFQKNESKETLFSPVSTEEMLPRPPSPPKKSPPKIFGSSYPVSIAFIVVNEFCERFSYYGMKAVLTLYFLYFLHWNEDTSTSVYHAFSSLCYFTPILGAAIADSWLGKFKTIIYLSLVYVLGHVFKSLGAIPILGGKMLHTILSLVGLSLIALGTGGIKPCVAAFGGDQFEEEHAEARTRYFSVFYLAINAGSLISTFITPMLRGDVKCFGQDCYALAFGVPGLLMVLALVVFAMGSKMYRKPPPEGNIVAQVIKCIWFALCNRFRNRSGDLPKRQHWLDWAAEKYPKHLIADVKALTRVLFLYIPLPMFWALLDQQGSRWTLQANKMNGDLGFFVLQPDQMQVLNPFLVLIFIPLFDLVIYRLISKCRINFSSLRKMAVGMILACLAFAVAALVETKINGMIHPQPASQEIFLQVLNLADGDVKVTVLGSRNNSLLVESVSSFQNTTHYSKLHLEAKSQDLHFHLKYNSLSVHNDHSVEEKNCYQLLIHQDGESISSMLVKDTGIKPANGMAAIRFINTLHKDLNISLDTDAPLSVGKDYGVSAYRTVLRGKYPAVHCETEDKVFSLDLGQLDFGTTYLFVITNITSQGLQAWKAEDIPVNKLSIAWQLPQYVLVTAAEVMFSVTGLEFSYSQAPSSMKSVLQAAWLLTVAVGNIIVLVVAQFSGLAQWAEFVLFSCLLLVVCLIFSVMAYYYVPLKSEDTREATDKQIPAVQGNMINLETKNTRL
As to the kind of experiment: TP_TRANSPORTER: inhibition of Gly-Sar uptake (Gly-Sar: 25 uM, Cefepime: 2500uM) in PEPT2-expressing HeLa cells. A digest of the protocol:
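HeLa cells expressing rat PEPT2 cDNA. [14C]glycylsarcosine (25 μM) uptake for 5 min under an inward H+ gradient in Mes/Tris buffer, pH 6.0, with test compound at 2.5 mM. Vector-cell uptake subtracted. Results as percent of control, three independent measurements, mean ± S.E.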

In series [8] the target is T5, OCTN2 (organic cation/carnitine transporter 2) (Rattus norvegicus, UniProt O70594).
T5 sequence (O70594 whole entry): T2 sequence (O70594 whole entry)
Nature of the series: TP_TRANSPORTER: inhibition of Carnitine uptake (Carnitine: 0.02 uM, Cefepime: 2500 uM) in OCTN2-expressing HeLa cells. Details: scale not given: the % may be the effect or the level left. The conditions noted are these: human, probe carnitine (0.02 uM), read-out: Activity. A digest of the protocol: as §2

Series [9] addresses T1, Organic cation/carnitine transporter 2. Nature of the series: TP_TRANSPORTER: inhibition of Carnitine uptake (Carnitine: 0.02 uM, Cefixime: 2500 uM) in OCTN2-expressing HeLa cells.

For the molecule `CC1(C)S[C@@H]2[C@H](NC(=O)[C@H](N)c3ccccc3)C(=O)N2[C@H]1C(=O)O` [AMPICILLIN], in series [1], the Activity entry is “is not an inhibitor [-]”. As for `CC1=C(C(=O)O)N2C(=O)[C@@H](NC(=O)[C@H](N)c3ccc(O)cc3)[C@H]2SC1` [CEFADROXIL], the Activity result in series [2] and in series [3] was “is not an inhibitor [-]” each time.

Consider `C=CC1=C(C(=O)O)N2C(=O)[C@@H](NC(=O)/C(=N\O)c3csc(N)n3)[C@H]2SC1` [CEFDINIR], for which the Activity entry in series [4] is “is not an inhibitor [-]”. Broadly, the IC50 is the point on the concentration scale where inhibition reaches its midpoint. For `CO/N=C(\C(=O)N[C@@H]1C(=O)N2C(C(=O)[O-])=C(C[N+]3(C)CCCC3)CS[C@H]12)c1csc(N)n1` [CEFEPIME], the Activity result in series [5] and in series [7] was “is not an inhibitor [-]” in each case. Also, it took 1700 µM to reach half-maximal inhibition in series [6] (IC50). In addition, the activity at 2500 µM in series [8] is 28%.

For `C=CC1=C(C(=O)O)N2C(=O)[C@@H](NC(=O)/C(=N\OCC(=O)O)c3csc(N)n3)[C@H]2SC1` [CEFIXIME], in series [9], the Activity entry was “is not an inhibitor [-]”.
